Reference: paper PMC9231628 (Proceedings of the National Academy of Sciences of the …, 2022)
Each block holds one compound with its values, some of them ahead of it.

Columns and labels:
Oncopeltus Na+/K+-ATPase = test: Na+/K+-ATPase inhibition assay, Oncopeltus neural enzyme; assay type: biochemical, Oncopeltus fasciatus; conditions: from Fig. 3
How it was run: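 Neural-tissue enzyme; stocks in 20% DMSO/H₂O (5 mM, or 1 mM for one test compound). Six-point 1/10 dilution series, diluted 1:5 into Tris-buffered ATP, NaCl, KCl, MgCl₂ plus enzyme; 37 °C, 20 min, shaking. Stopped with 10% SDS; Pi by Taussky–Shorr at 700 nm. Background: 10 mM ouabain, no KCl. IC50 from four-parameter logistic mixed model; ratios use monarch enzyme or ouabain IC50s.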

monarch Na+/K+-ATPase = monarch Na+/K+-ATPase (Danaus plexippus, UniProt K0G7C4); conditions: monarch enzyme; cited from earlier work
monarch butterflies = conditions: cited from earlier work
Oncopeltus fasciatus = test: Laboratory rearing on A. syriaca seeds: sequestration of seed cardenolides; assay type: in vivo; conditions: bugs reared on A. syriaca seeds from Ithaca, NY
How it was run: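 Field-collected Oncopeltus (Ithaca, NY) reared on a pooled A. syriaca seed lot for fewer than five generations. Whole adults and seeds, 50 mg ground freeze-dried each, extracted in methanol with 20 µg digitoxin internal standard. Analysed by C18 HPLC-UV (acetonitrile/water gradient, 218 nm), with cardenolides taken as peaks with a 214–222 nm maximum. Quantified by peak area against digitoxin on a dry-mass basis; HRMS for identification.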

Chain of monarch Na+/K+-ATPase (K0G7C4 1-1009): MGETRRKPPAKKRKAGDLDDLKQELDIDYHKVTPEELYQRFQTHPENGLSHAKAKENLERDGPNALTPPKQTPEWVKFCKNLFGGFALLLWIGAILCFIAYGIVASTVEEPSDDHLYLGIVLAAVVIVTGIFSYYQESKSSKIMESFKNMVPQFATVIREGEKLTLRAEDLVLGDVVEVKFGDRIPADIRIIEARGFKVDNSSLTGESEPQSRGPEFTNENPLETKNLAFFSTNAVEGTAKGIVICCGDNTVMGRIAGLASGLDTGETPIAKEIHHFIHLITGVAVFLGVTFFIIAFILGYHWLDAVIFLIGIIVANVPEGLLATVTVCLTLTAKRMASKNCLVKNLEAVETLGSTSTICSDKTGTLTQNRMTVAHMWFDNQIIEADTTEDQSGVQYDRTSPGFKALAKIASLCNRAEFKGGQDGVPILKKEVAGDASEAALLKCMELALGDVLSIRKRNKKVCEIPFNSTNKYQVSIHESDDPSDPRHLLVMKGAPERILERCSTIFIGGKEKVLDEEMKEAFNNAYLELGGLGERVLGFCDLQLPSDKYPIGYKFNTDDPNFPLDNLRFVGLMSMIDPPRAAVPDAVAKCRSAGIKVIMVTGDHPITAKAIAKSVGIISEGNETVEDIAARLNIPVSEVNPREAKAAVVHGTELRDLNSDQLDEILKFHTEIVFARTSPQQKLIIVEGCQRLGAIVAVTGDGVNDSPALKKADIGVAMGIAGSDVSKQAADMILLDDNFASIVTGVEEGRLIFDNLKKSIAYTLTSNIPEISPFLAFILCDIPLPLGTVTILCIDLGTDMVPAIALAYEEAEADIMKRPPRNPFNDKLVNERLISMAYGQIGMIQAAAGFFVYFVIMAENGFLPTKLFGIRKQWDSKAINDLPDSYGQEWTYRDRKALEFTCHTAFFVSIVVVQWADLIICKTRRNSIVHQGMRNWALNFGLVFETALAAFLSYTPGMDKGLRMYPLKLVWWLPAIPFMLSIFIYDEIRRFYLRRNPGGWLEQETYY

Compound: C[C@@H]1O[C@@H](O[C@H]2C[C@@H](O)[C@]3(CO)[C@H]4[C@H](O)C[C@]5(C)[C@@H](C6=CC(=O)OC6)CC[C@]5(O)[C@@H]4CC[C@]3(O)C2)[C@H](O)[C@H](O)[C@H]1O [Ouabain, ouabain]
advantage (tolerance) of Oncopeltus enzyme over monarchs (Oncopeltus Na+/K+-ATPase): 2 fold

Compound: C[C@@H]1C[C@@]2(NCCS2)[C@]2(O)O[C@@H]3C[C@@]4(C=O)[C@@H](CC[C@@H]5[C@@H]4CC[C@]4(C)[C@@H](C6=CC(=O)OC6)CC[C@]54O)C[C@H]3O[C@@H]2O1 [Voruscharin, voruscharin]
IC50 (monarch Na+/K+-ATPase): 2000 nM
effect on monarch growth (monarch butterflies): negatively impacts monarch growth

share of the total cardenolides in bugs (Oncopeltus fasciatus): 33%
Compound: Aspecioside A
